The source of these data is ChEMBL document CHEMBL1158163, “A re-examination of the difluoromethylenesulfonic acid group as a phosphotyrosine mimic for PTP1B inhibition” (Bioorg Med Chem, 2008).

pIC50, pKi: −log10 of the molar value. Starred links: 1 amine or outer side, 2 acyl side, 3 side chain; linkers in the order of their positions; H or OH if unused. Non-standard residues stand in square brackets, D forms with d. Residues, ends and D or L forms follow the SMILES beside them. X1 = O=C([C@@H](Cc1cccc(C(F)(F)S(=O)(=O)O)c1)N[*:1])[*:2]; X3 = O=C([C@@H](Cc1cccc(C(F)(F)P(=O)(O)O)c1)N[*:1])[*:2]; X2 = O=C([C@@H](Cc1cccc(CS(=O)(=O)O)c1)N[*:1])[*:2]

The pIC50 is −log10 of the IC50, conventionally taken in molar units. Read a high pIC50 as a low IC50. The pKi is the negative decadic logarithm of the Ki, by convention in mol/L. A low value points to a high Ki.

In this assay the target is T1, Tyrosine-protein phosphatase non-receptor type 1 (Homo sapiens, UniProt P18031).
T1 sequence (P18031 whole entry): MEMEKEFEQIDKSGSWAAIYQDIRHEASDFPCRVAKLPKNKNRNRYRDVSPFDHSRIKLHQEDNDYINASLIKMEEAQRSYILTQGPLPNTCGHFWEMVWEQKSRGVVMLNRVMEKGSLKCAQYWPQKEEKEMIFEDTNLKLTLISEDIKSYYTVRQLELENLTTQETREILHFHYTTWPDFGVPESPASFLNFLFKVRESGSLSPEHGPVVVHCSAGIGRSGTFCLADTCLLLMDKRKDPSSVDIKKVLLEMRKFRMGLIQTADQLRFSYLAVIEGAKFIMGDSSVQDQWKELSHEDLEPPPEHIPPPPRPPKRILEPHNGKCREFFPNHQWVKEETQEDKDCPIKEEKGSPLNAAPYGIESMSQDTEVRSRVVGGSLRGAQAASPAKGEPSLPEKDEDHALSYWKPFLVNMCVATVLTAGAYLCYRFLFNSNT
The experiment in a line: Inhibition of human PTP1B expressed in Escherichia coli BL21(DE3) cells. Put shortly: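 IC50 assay at 25 °C in 50 mM Bis–Tris HCl pH 6.3 with 2% glycerol, 0.1% Triton X-100, 4% DMSO, 4.5 mM DTT, 1.8 mM EDTA (final). DiFMUP substrate at Km (5 µM). Reaction started by adding PTP1B. DiFMU fluorescence (ex 360/em 460 nm) followed for 10 min. Initial rates Vi/Vo fitted semi-log to Vi = Vo/[1+([I]/IC50)^S]+B.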

Turning to `O=P(O)(O)C(F)(F)c1ccc2ccccc2c1`, the pIC50 is 4.46. `CC(C)C[C@H](NC(=O)[C@@H](Cc1cccc(C(F)(F)S(=O)(=O)O)c1)NC(=O)[C@H](CCC(=O)O)NC(=O)[C@H](CC(=O)O)NC(=O)[C@H](C)NC(=O)[C@@H](N)CC(=O)O)C(N)=O` (H-DADE[X1]L-NH2): the pIC50 was 5.00. As to `NS(=O)(=O)c1cc(-c2ccc(CSCc3ccc(CS(=O)(=O)O)c(Br)c3)cc2)ccc1Br`, the pIC50 is 4.72 and the pKi is 4.99. Molecule `NS(=O)(=O)c1cc(-c2ccc(CSCc3ccc(C(F)(F)P(=O)(O)O)c(Br)c3)cc2)ccc1Br` had a pIC50 of 8.22. `NS(=O)(=O)C(F)(F)c1cc(-c2ccc(CSCc3ccc(C(F)(F)S(=O)(=O)O)c(Br)c3)cc2)ccc1Br`: the pIC50 is 5.22 and the pKi is 5.48. With `CC(C)C[C@H](NC(=O)[C@@H](Cc1cccc(C(F)(F)P(=O)(O)O)c1)NC(=O)[C@H](CCC(=O)O)NC(=O)[C@H](CC(=O)O)NC(=O)[C@H](C)NC(=O)[C@@H](N)CC(=O)O)C(N)=O` (H-DADE[X3]L-NH2), the pKi was 7.62. For the molecule `NS(=O)(=O)c1cc(-c2ccc(CSCc3ccc(C(F)(F)S(=O)(=O)O)c(Br)c3)cc2)ccc1Br`, the pIC50 was 4.89 and the pKi was 4.97. On the same counts, the results for `NS(=O)(=O)C(F)(F)c1cc(-c2ccc(CSCc3ccc(C(F)(F)P(=O)(O)O)c(Br)c3)cc2)ccc1Br` are 7.52 and 7.62. `CC(C)C[C@H](NC(=O)[C@@H](Cc1cccc(CS(=O)(=O)O)c1)NC(=O)[C@H](CCC(=O)O)NC(=O)[C@H](CC(=O)O)NC(=O)[C@H](C)NC(=O)[C@@H](N)CC(=O)O)C(N)=O` (H-DADE[X2]L-NH2) had a negative logarithm of the IC50 (pIC50) of 4.36.
